Key:
[1] = test system: HepG2; test: Antiproliferative activity against human HepG2 cells assessed as reduction in cell viability incubated for 48 hrs by MTT assay; format: functional, cell-based; conditions: HepG2, 48 h
Outline: (§1)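 MTT assay after 48 h exposure at six concentrations, range chosen by cytotoxicity. Inhibition = (ODcontrol − ODtest)/ODcontrol × 100%; IC50 is the concentration halving OD versus untreated cells. Means ± SD of three independent determinations. HepG2 and SMMC-7721 grown in DMEM, QGY-7703 and LO2 in RPMI 1640, with 10% FBS at 37 °C.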

[2] = test system: L02; test: Cytotoxicity against human L02 cells assessed as reduction in cell viability incubated for 48 hrs by MTT assay; format: cell-based; conditions: L02, 48 h; outline: as §1
[3] = test system: QGY-7703; test: Antiproliferative activity against human QGY-7703 cells assessed as reduction in cell viability incubated for 48 hrs by MTT assay; format: functional, cell-based; conditions: QGY-7703, 48 h; outline: as §1
[4] = test system: SMMC-7721; test: Antiproliferative activity against human SMMC-7721 cells assessed as reduction in cell viability incubated for 48 hrs by MTT assay; format: functional, cell-based; conditions: SMMC-7721, 48 h; outline: as §1
[5] = molecular target: Nuclear receptor subfamily 4immunitygroup A member 1 (Homo sapiens, UniProt P22736); test: Binding affinity to Nur77 ligand binding domain (unknown origin) at 10 uM by surface plasmon resonance analysis; conditions: filed as modulator
Outline: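 Single-concentration SPR screen at 10.0 µM against Nur77-LBD; binding given as RU response.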

Nuclear receptor subfamily 4immunitygroup A member 1, sequence (P22736 whole entry, the tested form may be a part): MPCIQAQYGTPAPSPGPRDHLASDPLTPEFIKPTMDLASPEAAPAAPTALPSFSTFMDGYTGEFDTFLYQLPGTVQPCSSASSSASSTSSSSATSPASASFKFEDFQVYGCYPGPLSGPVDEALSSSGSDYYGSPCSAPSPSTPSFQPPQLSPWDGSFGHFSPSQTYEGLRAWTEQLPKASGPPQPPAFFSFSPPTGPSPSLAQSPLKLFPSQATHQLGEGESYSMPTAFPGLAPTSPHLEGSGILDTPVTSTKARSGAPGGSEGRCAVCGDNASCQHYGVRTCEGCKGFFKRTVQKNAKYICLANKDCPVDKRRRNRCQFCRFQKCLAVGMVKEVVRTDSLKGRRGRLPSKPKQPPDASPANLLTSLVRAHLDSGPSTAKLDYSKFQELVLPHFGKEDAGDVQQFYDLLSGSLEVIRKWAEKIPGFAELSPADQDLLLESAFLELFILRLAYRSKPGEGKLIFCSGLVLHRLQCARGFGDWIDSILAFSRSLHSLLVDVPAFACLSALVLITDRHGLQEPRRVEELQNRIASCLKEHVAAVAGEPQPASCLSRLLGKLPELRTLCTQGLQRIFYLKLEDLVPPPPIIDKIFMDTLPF

SMILES | IC50 [1] [µM] | IC50 [4] [µM] | Activity [5] [RU] | IC50 [2] [µM] | IC50 [3] [µM]
COc1cccc2c(Nc3ccc4[nH]c(C(=O)N/N=C/c5ccncc5)cc4c3)cc(C)nc12 | > 20 | > 20 | – | > 20 | > 20
COc1cccc(/C=N/NC(=O)c2cc3cc(Nc4cc(C)nc5c(OC)cccc45)ccc3[nH]2)c1OC | 1.09 | 4.89 | – | 2.79 | 1.96
COc1cccc2c(Nc3ccc4[nH]c(C(=O)N/N=C/c5cccnc5)cc4c3)cc(C)nc12 | > 20 | > 20 | – | > 20 | > 20
COc1ccc(/C=N/NC(=O)c2cc3cc(Nc4cc(C)nc5c(OC)cccc45)ccc3[nH]2)cc1 | 0.69 | 1.21 | 88.2 | 0.76 | > 20
COc1cccc2c(Nc3ccc4[nH]c(C(=O)N/N=C/c5ccc[nH]5)cc4c3)cc(C)nc12 | > 20 | > 20 | – | > 20 | > 20
COc1cccc2c(Nc3ccc4[nH]c(C(=O)N/N=C/c5ccccn5)cc4c3)cc(C)nc12 | 14.7 | 4.37 | – | 10.3 | > 20
COc1ccc(/C=N/NC(=O)c2cc3cc(Nc4cc(C)nc5c(OC)cccc45)ccc3[nH]2)c2ccccc12 | 16.6 | 11 | – | 9.16 | 4.61
COc1cccc2c(Nc3ccc4[nH]c(C(=O)N/N=C/c5ccc(C#N)cc5)cc4c3)cc(C)nc12 | 10.4 | > 20 | – | 2.8 | 2.36
O=C(O)c1ccc2cc(-c3ccc(O)c(C45CC6CC(CC(C6)C4)C5)c3)ccc2c1 [O-DEMETHYLATED ADAPALENE] | 2.93 | 5.25 | – | 10.1 | 2.38
COc1cccc(/C=N/NC(=O)c2cc3cc(Nc4cc(C)nc5c(OC)cccc45)ccc3[nH]2)c1 | > 20 | 1.75 | – | 9.85 | > 20
COc1cc(/C=N/NC(=O)c2cc3cc(Nc4cc(C)nc5c(OC)cccc45)ccc3[nH]2)cc(OC)c1OC | > 20 | > 20 | – | > 20 | > 20
COc1cccc(OC)c1/C=N/NC(=O)c1cc2cc(Nc3cc(C)nc4c(OC)cccc34)ccc2[nH]1 | 7.52 | 11.7 | – | 7.31 | > 20
COc1cc(/C=N/NC(=O)c2cc3cc(Nc4cc(C)nc5c(OC)cccc45)ccc3[nH]2)cc(OC)c1 | > 20 | > 20 | – | > 20 | > 20
COc1ccc2[nH]c(C)c(/C=N/NC(=O)c3cc4cc(Nc5cc(C)nc6c(OC)cccc56)ccc4[nH]3)c2c1 | 6.62 | > 20 | – | > 20 | 14.1
COc1cccc2c(Nc3ccc4[nH]c(C(=O)N/N=C/c5cccs5)cc4c3)cc(C)nc12 | 5.44 | 6.49 | – | 6.33 | 1.53
CC1=C(O)C(=O)C=C2C1=CC=C1[C@@]2(C)CC[C@@]2(C)[C@@H]3C[C@](C)(C(=O)O)CC[C@]3(C)CC[C@]12C [CELASTROL] | 1.3 | 1.07 | – | 1.94 | 2.43
COc1cccc2c(Nc3ccc4[nH]c(C(=O)N/N=C/c5cc(C(C)(C)C)c(O)c(C(C)(C)C)c5)cc4c3)cc(C)nc12 | 7.45 | > 20 | – | 3.54 | 4.02
COc1ccc(/C=N/NC(=O)c2cc3cc(Nc4cc(C)nc5c(OC)cccc45)ccc3[nH]2)cc1OC | > 20 | > 20 | – | > 20 | > 20
COc1ccc(/C=N/NC(=O)c2cc3cc(Nc4cc(C)nc5c(OC)cccc45)ccc3[nH]2)c(OC)c1OC | 6.32 | 8.43 | – | 13.7 | 3.78

The next lines start with results.

IC50 [1] [µM] | IC50 [4] [µM] | Activity [5] [RU] | SMILES | IC50 [2] [µM] | IC50 [3] [µM]
1.22 | 1.38 | – | COc1cccc2c(Nc3ccc4[nH]c(C(=O)N/N=C/c5ccccc5F)cc4c3)cc(C)nc12 | 2.48 | 5.42
> 20 | > 20 | – | COc1cccc2c(Nc3ccc4[nH]c(C(=O)N/N=C/c5ccnc6ccccc56)cc4c3)cc(C)nc12 | > 20 | 15.5
> 20 | > 20 | – | COc1ccc(/C=N/NC(=O)c2cc3cc(Nc4cc(C)nc5c(OC)cccc45)ccc3[nH]2)cc1Br | 1.2 | 1.89
> 20 | > 20 | – | COc1cccc2c(Nc3ccc4[nH]c(C(=O)N/N=C/c5cc(C(F)(F)F)ccc5Br)cc4c3)cc(C)nc12 | > 20 | 12.7
8.15 | > 20 | – | COc1cccc2c(Nc3ccc4[nH]c(C(=O)N/N=C/c5ccc(O)cc5O)cc4c3)cc(C)nc12 | 15.9 | > 20
> 20 | 18.8 | – | COc1cccc2c(Nc3ccc4[nH]c(C(=O)N/N=C/c5cc6ccccc6nc5Cl)cc4c3)cc(C)nc12 | > 20 | 9.31
7.47 | 16.2 | – | COc1ccc(/C=N/NC(=O)c2cc3cc(Nc4cc(C)nc5c(OC)cccc45)ccc3[nH]2)c(OC)c1 | 5.72 | 5
> 20 | > 20 | – | COc1cccc2c(Nc3ccc4[nH]c(C(=O)N/N=C/c5ccc([N+](=O)[O-])cc5O)cc4c3)cc(C)nc12 | > 20 | > 20
> 20 | > 20 | – | COc1cccc2c(Nc3ccc4[nH]c(C(=O)N/N=C/c5ccc(C(F)(F)F)cc5C(F)(F)F)cc4c3)cc(C)nc12 | > 20 | > 20
2.1 | 4.58 | – | COc1ccccc1/C=N/NC(=O)c1cc2cc(Nc3cc(C)nc4c(OC)cccc34)ccc2[nH]1 | 5.17 | 3.4
4.19 | > 20 | – | COc1cccc2c(Nc3ccc4[nH]c(C(=O)N/N=C/c5cccc(C(F)(F)F)c5)cc4c3)cc(C)nc12 | 13.5 | 5.39
2.17 | > 20 | – | COc1cccc2c(Nc3ccc4[nH]c(C(=O)N/N=C/c5ccc(F)c(C(F)(F)F)c5)cc4c3)cc(C)nc12 | > 20 | 2.43
> 20 | > 20 | – | COc1cccc2c(Nc3ccc4[nH]c(C(=O)N/N=C/c5cc(O)ccc5O)cc4c3)cc(C)nc12 | > 20 | > 20
1.24 | 0.98 | – | COc1cccc2c(Nc3ccc4[nH]c(C(=O)N/N=C/c5ccccc5Cl)cc4c3)cc(C)nc12 | 3.68 | 1.06
2.92 | 3.14 | – | COc1cccc2c(Nc3ccc4[nH]c(C(=O)N/N=C/c5cccc(C)c5)cc4c3)cc(C)nc12 | 3.16 | 1.74
> 20 | > 20 | – | COc1cccc2c(Nc3ccc4[nH]c(C(=O)N/N=C/c5ccc(O)cc5)cc4c3)cc(C)nc12 | 9.31 | 14.1
1.98 | 0.73 | 91 | COc1ccc(/C=N/NC(=O)c2cc3cc(Nc4cc(C)nc5c(OC)cccc45)ccc3[nH]2)cc1C(F)(F)F | 5.23 | 0.4
